How the values were obtained:
Format in all cases: functional
[1] = test system: Rattus norvegicus; experiment: Inhibition of passive cutaneous anaphylaxis (PCA) reaction in rats, peroral administration 5 mg/kg; settings: route oral
In short: (§1)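 Rats were sensitized by intradermal antiserum dilutions at several dorsal sites. After 48 h they were challenged iv with 1 mg ovalbumin in 1 mL saline containing 0.25% Evans blue. Drug was suspended in 1% gum tragacanth in saline and given ip or orally 10–15 min before challenge. Rats were killed 30 min later and the mean orthogonal wheal diameter was measured.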

[2] = test system: Rattus norvegicus; experiment: Ability to inhibit the passive cutaneous anaphylaxis (PCA) reaction in rats by intravenous administration of 0.5 mg/kg
In short: (§2)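 Rats were given intradermal antiserum dilutions on the back. At 48 h, drug dissolved in the challenge solution (1 mg ovalbumin, 0.25% Evans blue, 1 mL saline) was injected iv with the antigen; sodium bicarbonate in slight molar excess was used if needed. Wheal diameters were read 30 min later and plotted against antiserum concentration, with the least-squares line extrapolated to a zero-antiserum base value. Five rats per group.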

[3] = test system: Rattus norvegicus; experiment: Ability to inhibit the passive cutaneous anaphylaxis (PCA) reaction in rats by peroral administration of 2 mg/kg; in short: as §1
[4] = test system: Rattus norvegicus; experiment: Inhibition of passive cutaneous anaphylaxis (PCA) reaction in rats by intraperitoneal administration of 5 mg/kg; settings: ip; in short: as §1
[5] = test system: Rattus norvegicus; experiment: Inhibition of the passive cutaneous anaphylaxis (PCA) reaction in rats by intravenous administration of 0.01 mg/kg; in short: as §2
[6] = test system: Rattus norvegicus; experiment: Inhibition of the passive cutaneous anaphylaxis (PCA) reaction in rats by intravenous administration of 0.1 mg/kg; in short: as §2
[7] = test system: Rattus norvegicus; experiment: Ability to inhibit the passive cutaneous anaphylaxis (PCA) reaction in rats by peroral administration of 5 mg/kg; settings: route oral; in short: as §1
[8] = test system: Rattus norvegicus; experiment: Ability to inhibit the passive cutaneous anaphylaxis (PCA) reaction in rats by intraperitoneal administration of 5 mg/kg; settings: ip; in short: as §1
[9] = test system: Rattus norvegicus; experiment: Ability to inhibit the passive cutaneous anaphylaxis (PCA) reaction in rats by peroral administration; in short: as §1
[10] = test system: Rattus norvegicus; experiment: Ability to inhibit the passive cutaneous anaphylaxis (PCA) reaction in rats by intravenous administration of 0.001 mg/kg; in short: as §2
[11] = test system: Rattus norvegicus; experiment: Ability to inhibit the passive cutaneous anaphylaxis (PCA) reaction in rats by peroral administration of 10 mg/kg; settings: route oral; in short: as §1
[12] = test system: Rattus norvegicus; experiment: Ability to inhibit the passive cutaneous anaphylaxis (PCA) reaction in rats by intravenous administration of 0.005 mg/kg; in short: as §2
[13] = test system: Rattus norvegicus; experiment: Ability to inhibit the passive cutaneous anaphylaxis (PCA) reaction in rats by intraperitoneal administration of 1 mg/kg; settings: ip, read-out: Inhibition; in short: as §1

SMILES	inhibition in vivo at 5 mg/kg [1]	inhibition in vivo at 5 mg/kg [4]	other results
O=C(O)c1cc2n(Cc3ccccc3)c3ccc(Cl)cc3c(=O)n2n1	7%	–	–
Cc1cc2n(C)c3ccc(C(=O)O)cc3c(=O)n2n1	–	–	inhibition in vivo at 0.5 mg/kg [2]: 21%; inhibition in vivo at 2 mg/kg ([3]; route oral): 9%
O=C(O)c1cc2nc3ccc(O)cc3c(O)n2n1	0%	100%	–
Cn1c2ccc(F)cc2c(=O)n2nc(-c3nn[nH]n3)cc12	8%	100%	inhibition in vivo at 2 mg/kg ([3]; route oral): 27%; inhibition in vivo at 0.01 mg/kg [5]: 10%; inhibition in vivo at 0.1 mg/kg [6]: 100%
Cn1c2ccccc2c(=O)n2nc(C(=O)O)cc12	–	–	inhibition in vivo at 5 mg/kg [7]: 40%; inhibition in vivo at 0.5 mg/kg [2]: 100%; inhibition in vivo at 5 mg/kg [8]: 100%
Cn1c2ccccc2c(=O)n2nc(C(=O)Nc3nn[nH]n3)cc12	–	51%	Inhibition [9]: 0%
Cn1c2ccc(N)cc2c(=O)n2nc(C(=O)O)cc12	0%	84%	inhibition in vivo at 0.1 mg/kg [6]: 16%
O=C(O)c1cc2nc3c(O)cccc3c(O)n2n1	–	100%	inhibition in vivo at 0.1 mg/kg [6]: 75%
COc1cc2c(=O)n3nc(C(=O)O)cc3n(C)c2cc1OC	6%	100%	–
O=C(O)c1cc2nc3cc(Cl)c(Cl)cc3c(O)n2n1	0%	9%	–
COc1cccc2c(O)n3nc(-c4nn[nH]n4)cc3nc12	3%	27%	–
O=C(Nc1nn[nH]n1)c1cc2n(Cc3ccccc3)c3ccc(Cl)cc3c(=O)n2n1	0%	3%	–
Cc1ccc2c(c1)c(=O)n1nc(C(=O)O)cc1n2C	–	–	inhibition in vivo at 0.5 mg/kg [2]: 55%; inhibition in vivo at 2 mg/kg ([3]; route oral): 25%
O=C(O)c1cc2nc3ccc(Cl)cc3c(O)n2n1	0%	45%	–
CCOC(=O)c1cc2n(CC)c3ccc(Cl)cc3c(=O)n2n1	–	100%	–
COc1cccc2c(O)n3nc(C(=O)Nc4nn[nH]n4)cc3nc12	14%	100%	–
COc1cccc2c(O)n3nc(C(=O)O)cc3nc12	79%	70%	inhibition in vivo at 0.001 mg/kg [10]: 8%; inhibition in vivo at 10 mg/kg [11]: 62%; inhibition in vivo at 0.005 mg/kg [12]: 31%; inhibition in vivo at 0.01 mg/kg [5]: 74%; inhibition in vivo at 0.1 mg/kg [6]: 100%
Cn1c2ccc(Cl)cc2c(=O)n2nc(-c3nn[nH]n3)cc12	0%	100%	inhibition in vivo at 0.5 mg/kg [2]: 100%; inhibition in vivo at 2 mg/kg ([3]; route oral): 39%; inhibition in vivo at 0.01 mg/kg [5]: 17%
Cn1c2ccccc2c(=O)n2nc(-c3nn[nH]n3)cc12	0%	91%	inhibition in vivo at 0.5 mg/kg [2]: 84%; inhibition in vivo at 2 mg/kg ([3]; route oral): 52%; inhibition in vivo at 0.1 mg/kg [6]: 0%
COc1cc2nc3cc(C(=O)Nc4nn[nH]n4)nn3c(O)c2cc1OC	0%	100%	–
Oc1c2ccccc2nc2cc(-c3nn[nH]n3)nn12	0%	26%	–
O=C(Nc1nn[nH]n1)c1cc2nc3ccccc3c(O)n2n1	1%	100%	–
Cn1c2ccc(Cl)cc2c(=O)n2nc(C(=O)O)cc12	–	–	inhibition in vivo at 0.5 mg/kg [2]: 70%; inhibition in vivo at 2 mg/kg ([3]; read-out: Inhibition, route oral): 9%; inhibition in vivo at 1 mg/kg [13]: 59%
O=C(Nc1nn[nH]n1)c1cc2nc3ccc(O)cc3c(O)n2n1	–	100%	inhibition in vivo at 0.1 mg/kg [6]: 90%
COc1cccc2nc3cc(C(=O)Nc4nn[nH]n4)nn3c(O)c12	18%	100%	–
Cc1cccc2c(O)n3nc(C(=O)Nc4nn[nH]n4)cc3nc12	9%	100%	–
